Reference: ChEMBL document CHEMBL5038599, “Identification of Thiazoyl Guanidine Derivatives as Novel Antifungal Agents Inhibiting Ergosterol Biosynthesis for Treatment of Invasive Fungal Infections” (J Med Chem, 2021)
In brackets after ≈: the same amount, converted by molar mass. Activity calls are given as the source filed them. No cut-off for these calls is given here.

How the values were obtained:
[1] = test system: Aspergillus fumigatus; assay: Antifungal activity against Aspergillus fumigatus ATCC 204305 assessed as inhibition of fungal growth incubated for 48 hrs in presence of 50% heat-inactivated bovine serum by broth microdilution method; assay type: functional; conditions: ATCC 204305, 48 h, in the assay text read “incubated for 48 hrs” for “incubated for 24 hrs”
Outline: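 Broth microdilution per CLSI M38-A2 with modifications. Conidia at about 1 × 10⁴ CFU/mL were grown for 48 h at 35 °C in YNB with 2% glucose and complete amino-acid mix, buffered to pH 7.0 with 50 mM MOPS. Medium was with or without 50% heat-inactivated bovine serum. MIC was the lowest concentration giving no visible growth.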

[2] = test system: Aspergillus fumigatus; assay: Antifungal activity against Aspergillus fumigatus ATCC 204305 assessed as inhibition of fungal growth incubated for 48 hrs by broth microdilution method; conditions: ATCC 204305, 48 h
[3] = Metabolic stability in human liver microsomes assessed as parent compound remaining at 0.5 uM incubated for 30 mins by LC/MS/MS analysis; assay type: ADME, Microsome; conditions: read-out: Stability
Outline: (§1)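 Compound at 0.5 μM was incubated with liver microsomes at 0.5 mg protein/mL at 37 °C. Buffer was 50 mM Tris-HCl pH 7.4 with 150 mM KCl, 10 mM MgCl2 and 1 mM NADPH. Reactions were stopped at 0 and 30 min with MeCN/MeOH 1:1. Percent remaining was taken from LC/MS/MS peak area ratio, in duplicate.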

[4] = Metabolic stability in rat liver microsomes assessed as parent compound remaining at 0.5 uM incubated for 30 mins by LC/MS/MS analysis; assay type: ADME, Microsome; conditions: read-out: Stability; outline: as §1
[5] = test system: Aspergillus fumigatus; assay: Antifungal activity against Aspergillus fumigatus ATCC 204305 assessed as inhibition of fungal growth […] by broth microdilution method; assay type: functional
[6] = test system: Candida albicans; assay: Antifungal activity against Candida albicans ATCC 90028 assessed as inhibition of fungal growth incubated for 24 hrs by broth microdilution method; assay type: functional
Outline: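 Yeast cells were adjusted to about 2 × 10³ CFU/mL and broth microdilution was run for 24 h at 35 °C. Medium was YNB with 2% glucose and complete amino-acid mix, buffered to pH 7.0 with 50 mM MOPS. MIC was the lowest concentration giving >50% growth reduction versus untreated control, read by optical density at 600 nm.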

[7] = Clearance in Sprague-Dawley rat at 0.5 mg/kg, iv measured upto 1440 mins by LC/MS/MS analysis; assay type: ADME, organism-based; conditions: in vivo
[8] = test system: Mus musculus; assay: In vivo antifungal activity against Aspergillus fumigatus infected in ICR mouse assessed as log reduction in fungal burden with 18S rRNA in kidney at 30 mg/kg, iv administered at 2 to 50 hrs post-inoculation and measured after 60 hrs by RT-qPCR analysis; assay type: functional
Outline: (§2)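 Male ICR mice (5 weeks) were immunosuppressed with intraperitoneal cyclophosphamide, 150 mg/kg on day −4 and 100 mg/kg on day −1. Mice were infected intravenously with about 1.5 × 10⁵ conidia in saline. Tail-vein dosing was at 2, 16, 21, 26, 40, 45 and 50 h, in 5% DMSO/5% Cremophor EL/4% glucose or 5% glucose. Samples were taken at 60 h, five mice per group, and analysed by Dunnett's test against untreated controls.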

[9] = Unbound fraction in Sprague-Dawley rat at 0.5 mg/kg, iv measured upto 1440 mins by LC/MS/MS analysis; assay type: ADME, organism-based; conditions: in vivo
[10] = test system: Mus musculus; assay: In vivo antifungal activity against Aspergillus fumigatus infected in ICR mouse assessed as reduction in serum-galactomannan at 30 mg/kg, iv administered at 2 to 50 hrs post-inoculation and measured after 60 hrs by GM analysis; assay type: functional, organism-based; outline: as §2
[11] = Volume of distribution at steady state in Sprague-Dawley rat at 0.5 mg/kg, iv measured upto 1440 mins by LC/MS/MS analysis; assay type: ADME, organism-based; conditions: in vivo, read-out: Vdss
[12] = test system: Aspergillus fumigatus; assay: Antifungal activity against pan-azole resistant Aspergillus fumigatus SR47013 harbouring Cyp51A Y121F mutant assessed as inhibition of fungal growth incubated for 48 hrs by broth microdilution method; conditions: SR47013, 48 h
[13] = test system: Aspergillus fumigatus; assay: Inhibition of Sterol methyl transferase in Aspergillus fumigatus ATCC 204305 assessed as accumulation of zymosterol at 0.5 ug/mL measured per 100 mg of mycelia by LC/MS analysis (Rvb= 0 nmol); conditions: dose 0.5 µg/ml
Outline: (§3)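 Conidia at 1 × 10⁴ CFU/mL were grown 24 h at 35 °C in YNB with 2% glucose and amino-acid mix, then compound was added and cultures ran a further 24 h. Mycelia were filtered and saponified in 25% ethanolic KOH at 85 °C for 1 h. Sterols were extracted into n-hexane, dried under N₂ at 40 °C and redissolved in acetone at 200 μL per 100 mg dry mycelium. Separation used a C18 column at 40 °C with an acetonitrile gradient.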

[14] = test system: Aspergillus fumigatus; assay: Inhibition of Sterol methyl transferase in Aspergillus fumigatus ATCC 204305 assessed as accumulation of lanosterol at 0.5 ug/mL measured per 100 mg of mycelia by LC/MS analysis (Rvb= 0 nmol); conditions: dose 0.5 µg/ml; outline: as §3
[15] = test system: Aspergillus fumigatus; assay: Inhibition of Sterol methyl transferase in Aspergillus fumigatus ATCC 204305 assessed as accumulation of ergosterol at 0.5 ug/mL measured per 100 mg of mycelia by LC/MS analysis (Rvb= 144 nmol); conditions: dose 0.5 µg/ml; outline: as §3
[16] = AUC in ICR mouse at 30 mg/kg, iv measured upto 360 mins by LC/MS/MS analysis; assay type: ADME, organism-based; design: route intravenous, dose 30 mg/kg, time <=360; conditions: in vivo
Outline: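 Male ICR mice, 6 weeks old. Dosed iv via tail vein at 30 mg/10 mL/kg (n = 3). The test agent was a solution in 5% DMSO, 5% Cremophor EL and 4% glucose; the reference azole was in 5% glucose. Blood (EDTA-2K plus heparin) was taken at 5, 30, 60, 180 and 360 min and spun to plasma. Proteins were precipitated with methanol before LC/MS/MS.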

[17] = test system: Aspergillus fumigatus; assay: Inhibition of Sterol methyl transferase in Aspergillus fumigatus ATCC 204305 assessed as accumulation of eburicol at 0.5 ug/ml measured per 100 mg of mycelia by LC/MS analysis (Rvb= 0 nmol); conditions: dose 0.5 µg/ml; outline: as §3

Oc1ccccc1-c1nc(-c2csc(N=C3NCCCN3)n2)cs1
MIC50 [1]: 8 µg/mL | MIC [2]: 0.5 µg/mL (≈ 1.4 µM) | remaining at 0.5 h, 0.5 µM [3]: 30% | remaining at 0.5 h, 0.5 µM [4]: 38%

c1ccc(-c2cc(-c3csc(N=C4NCCCN4)n3)cs2)cc1
MIC50 [5]: 4 µg/mL (≈ 11.7 µM) | MIC50 [6]: 0.063 µg/mL (≈ 0.185 µM) | remaining at 0.5 h, 0.5 µM [3]: 70% | remaining at 0.5 h, 0.5 µM [4]: 30%

c1ccc(-c2cccc(-c3csc(N=C4NCCCN4)n3)c2)cc1
MIC50 [5]: 1 µg/mL (≈ 2.99 µM) | MIC50 [6]: < 0.063 µg/mL

O=C(O)c1ccc(-c2nc(-c3csc(N=C4NCCCN4)n3)cs2)cc1
MIC [2]: > 16 µg/mL

Oc1ccc(-c2nc(-c3csc(N=C4NCCCN4)n3)cs2)cc1
MIC50 [1]: > 16 µg/mL | MIC [2]: 2 µg/mL (≈ 5.59 µM) | remaining at 0.5 h, 0.5 µM [3]: 86% | remaining at 0.5 h, 0.5 µM [4]: 53%

Cc1ccc(Oc2ccccc2-c2csc(N=C3NCCCN3)n2)c(C)c1 [ABAFUNGIN]
clearance [7]: 51.4 mL/min/kg | MIC50 [5]: 2 µg/mL (≈ 5.28 µM) | Activity [8]: inactive | fraction unbound at 24 h [9]: < 0.001 | Activity [10]: inactive | Vd [11]: 4.92 L/kg | MIC50 [6]: < 0.063 µg/mL | remaining at 0.5 h, 0.5 µM [3]: 64% | MIC50 [12]: 2 µg/mL (≈ 5.28 µM) | remaining at 0.5 h, 0.5 µM [4]: 0.2%

Cc1ccc(Oc2ccccc2-c2csc(Nc3ccccn3)n2)c(C)c1
MIC50 [5]: > 16 µg/mL | MIC50 [6]: > 16 µg/mL

CCC(C)n1ncn(-c2ccc(N3CCN(c4ccc(OCC5COC(Cn6cncn6)(c6ccc(Cl)cc6Cl)O5)cc4)CC3)cc2)c1=O (configuration not stated) [ITRACONAZOLE]
MIC [2]: 0.25 µg/mL (≈ 0.354 µM) | MIC50 [12]: > 16 µg/mL

c1ccc(-n2ccc(-c3csc(N=C4NCCCN4)n3)n2)cc1
MIC50 [5]: > 16 µg/mL | MIC50 [6]: 0.5 µg/mL (≈ 1.54 µM) | remaining at 0.5 h, 0.5 µM [3]: 38% | remaining at 0.5 h, 0.5 µM [4]: 1.6%

Cc1ccc(Oc2ccccc2-c2csc(Nc3ncccn3)n2)c(C)c1
MIC50 [5]: > 16 µg/mL | MIC50 [6]: > 16 µg/mL

c1cc(-c2nc(-c3csc(N=C4NCCCN4)n3)cs2)ccn1
MIC50 [1]: 4 µg/mL | MIC [2]: 0.5 µg/mL (≈ 1.46 µM) | remaining at 0.5 h, 0.5 µM [3]: 58% | remaining at 0.5 h, 0.5 µM [4]: 9%

Cc1ccc(Oc2ccccc2-c2csc(N)n2)c(C)c1
MIC50 [5]: > 16 µg/mL | MIC50 [6]: 4 µg/mL (≈ 13.5 µM)

c1ccc(-c2nc(-c3csc(N=C4NCCCN4)n3)co2)cc1
MIC50 [5]: 16 µg/mL (≈ 49.2 µM) | MIC50 [6]: 0.063 µg/mL (≈ 0.194 µM)

Cc1ccc(Oc2ccccc2-c2csc(N(C)C)n2)c(C)c1
MIC50 [5]: > 16 µg/mL | MIC50 [6]: > 16 µg/mL

Cc1ccc(Oc2ccccc2-c2cccc(N=C3NCCCN3)n2)c(C)c1
MIC50 [5]: 4 µg/mL (≈ 10.7 µM) | MIC50 [6]: 0.5 µg/mL (≈ 1.34 µM)

C[C@@H](c1ncncc1F)[C@](O)(Cn1cncn1)c1ccc(F)cc1F [VORICONAZOLE]
Activity [13]: 0 nmol | Activity [8]: inactive | Activity [14]: 1 nmol | Activity [15]: 99 nmol | Activity [10]: inactive | AUC at 6 h [16]: 222 µg·h/mL | MIC [2]: 0.5 µg/mL (≈ 1.43 µM) | Activity [17]: 34 nmol | MIC50 [12]: > 16 µg/mL

Cc1ccc(Oc2ccccc2-c2csc(N=C3NCCN3)n2)c(C)c1
MIC50 [5]: > 16 µg/mL | MIC50 [6]: 0.5 µg/mL (≈ 1.37 µM)

CS(=O)(=O)c1cccc(-c2nc(-c3csc(N=C4NCCCN4)n3)cs2)c1
MIC50 [1]: 16 µg/mL | MIC [2]: 4 µg/mL (≈ 9.53 µM) | remaining at 0.5 h, 0.5 µM [3]: 85% | remaining at 0.5 h, 0.5 µM [4]: 47%

Cc1ccc(Oc2ccccc2-c2csc(/N=C3\NCCCN3C)n2)c(C)c1
MIC50 [5]: > 16 µg/mL | MIC50 [6]: 8 µg/mL (≈ 20.4 µM)

c1cncc(-c2nc(-c3csc(N=C4NCCCN4)n3)cs2)c1
MIC50 [1]: 2 µg/mL | MIC [2]: 0.5 µg/mL (≈ 1.46 µM) | remaining at 0.5 h, 0.5 µM [3]: 78% | remaining at 0.5 h, 0.5 µM [4]: 19%

c1ccc(-c2nc(-c3csc(N=C4NCCCN4)n3)cs2)nc1
MIC [2]: 16 µg/mL (≈ 46.7 µM)

CNC(=Nc1nc(-c2ccccc2Oc2ccc(C)cc2C)cs1)NC
MIC50 [5]: > 16 µg/mL | MIC50 [6]: > 16 µg/mL

c1ccc(-c2nc(-c3csc(N=C4NCCCN4)n3)cs2)cc1
MIC50 [1]: 8 µg/mL | clearance [7]: 33.1 mL/min/kg | MIC50 [5]: 0.5 µg/mL (≈ 1.46 µM) | fraction unbound at 24 h [9]: 0.0104 | Vd [11]: 7.25 L/kg | MIC50 [6]: < 0.063 µg/mL | remaining at 0.5 h, 0.5 µM [3]: 83% | remaining at 0.5 h, 0.5 µM [4]: 31%

Cc1ccc(Oc2ccccc2-c2csc(N=C3NCCCCN3)n2)c(C)c1
MIC50 [5]: > 16 µg/mL | MIC50 [6]: 1 µg/mL (≈ 2.55 µM)

Cc1ccc(Oc2ccccc2-c2nsc(N=C3NCCCN3)n2)c(C)c1
MIC50 [5]: > 16 µg/mL | MIC50 [6]: > 16 µg/mL

Cc1ccc(Oc2ccccc2-c2cnc(N=C3NCCCN3)s2)c(C)c1
MIC50 [5]: > 16 µg/mL | MIC50 [6]: > 16 µg/mL

Oc1cccc(-c2nc(-c3csc(N=C4NCCCN4)n3)cs2)c1
MIC [2]: 4 µg/mL (≈ 11.2 µM) | remaining at 0.5 h, 0.5 µM [3]: 77% | remaining at 0.5 h, 0.5 µM [4]: 35%

CC[C@@H]([C@H](C)O)n1ncn(-c2ccc(N3CCN(c4ccc(OC[C@@H]5CO[C@@](Cn6cncn6)(c6ccc(F)cc6F)C5)cc4)CC3)cc2)c1=O [POSACONAZOLE]
MIC [2]: 0.063 µg/mL (≈ 0.0899 µM) | MIC50 [12]: 4 µg/mL (≈ 5.71 µM)

C[C@@H](c1nc(-c2ccc(C#N)cc2)cs1)[C@](O)(Cn1cncn1)c1cc(F)ccc1F [ISAVUCONAZOLE]
MIC [2]: 0.25 µg/mL (≈ 0.571 µM) | MIC50 [12]: > 16 µg/mL
